Where a chain is given by its changes, count along the chain named. Like-named read-outs stand apart in the source and are kept apart here.

Holding throughout (assay type): cell-based, rabbit
The target of one assay is T1, D444C-EAAC1 (Oryctolagus cuniculus, UniProt P31597, D444C).
T1 sequence (P31597 1-524 D444C): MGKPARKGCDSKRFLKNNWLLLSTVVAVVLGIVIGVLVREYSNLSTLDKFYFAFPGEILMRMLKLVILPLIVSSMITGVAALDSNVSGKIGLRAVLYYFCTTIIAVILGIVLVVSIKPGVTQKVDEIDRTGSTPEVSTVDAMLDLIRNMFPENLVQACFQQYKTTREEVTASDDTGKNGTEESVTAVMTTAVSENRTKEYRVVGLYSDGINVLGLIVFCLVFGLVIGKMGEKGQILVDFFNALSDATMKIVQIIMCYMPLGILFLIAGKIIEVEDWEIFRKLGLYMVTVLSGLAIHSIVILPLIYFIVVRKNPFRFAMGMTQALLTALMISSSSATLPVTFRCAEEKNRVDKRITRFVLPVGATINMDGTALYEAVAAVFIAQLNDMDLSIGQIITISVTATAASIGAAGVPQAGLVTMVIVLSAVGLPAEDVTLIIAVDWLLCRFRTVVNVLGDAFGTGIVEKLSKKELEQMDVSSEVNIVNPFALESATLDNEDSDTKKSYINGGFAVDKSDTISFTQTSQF
The assay can be described thus: Blockade of sodium-dependent transient currents. Conditions: for Decay time of transient currents blocked: at −100 mV. In a few lines: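 Steps from −25 mV to −100…+40 mV. Transients taken as current without minus current with compound. Charge is the sum of integrals at −100 and +40 mV, normalised to 10 mM of the same compound. IC50 from a generalized Hill fit; decay from a first-order exponential; 3–10 oocytes.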

The target in another assay is T2, D444E-EAAC1 (Oryctolagus cuniculus, UniProt P31597, D444E).
T2 sequence (P31597 1-524 D444E): T1 sequence (P31597 1-524 D444C) with C444E
As to the kind of experiment: Blockade of sodium-dependent transient currents. In a few lines: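 Oocytes expressing the mutant were voltage clamped in ND96 (pH 7.5, HEPES) and stepped from −25 mV. Transients are buffer current minus buffer-plus-compound current. Charge is the sum of current–time integrals at −100 and +80 mV, normalised to 1 mM L-aspartate or 15 mM succinate, and fitted to a generalized Hill equation. Decay constants come from a first-order exponential fit; mean ± SEM of 3–10 oocytes.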

The next assay addresses T3, D444N mutant EAAC1 (Oryctolagus cuniculus, UniProt P31597, D444N).
T3 sequence (P31597 1-524 D444N): T1 sequence (P31597 1-524 D444C) with C444N
The assay can be described thus: Blockade of transient currents.

A further assay has as its target T4, D444S-EAAC1 (Oryctolagus cuniculus, UniProt P31597, D444S).
T4 sequence (P31597 1-524 D444S): T1 sequence (P31597 1-524 D444C) with C444S
The assay can be described thus: Blockade of sodium-dependent transient currents. Particulars: for Decay time of transient currents blocked: at −100 mV. In a few lines:
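Oocytes expressing the mutant were clamped in sodium ND96 and given 250-ms pulses from −25 mV to −100…+40 mV, with and without compound; TBOA was added to a stopped bath. Isolated transients (without minus with compound) were integrated at −100 and +40 mV and summed. Charge was normalised to 10 mM of each compound and Hill-fitted; 4–6 oocytes. Decay came from an exponential fit; 3–10 oocytes.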

The next assay addresses T5, WT-EAAC1 (Oryctolagus cuniculus, UniProt P31597).
T5 sequence (P31597 1-524): T1 sequence (P31597 1-524 D444C) with C444D
Particulars: NaSCN-based buffer. In a few lines:
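Two-electrode voltage clamp of oocytes in buffer with all NaCl replaced by NaSCN, grounded through a 2% agarose/2 M KCl bridge. Compounds were 2 mM; TBOA (10 μM) was added to a stopped bath. Steps from −25 mV to −100…+40 mV. Net steady-state current (with minus without) was normalised to the L-aspartate current at +40 mV; mean ± SEM of 3 oocytes (L-aspartate n = 6).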

The target in another assay is T6, D444C mutant EAAC1 (Oryctolagus cuniculus, UniProt P31597, D444C).
T6 sequence (P31597 1-524 D444C): T1 sequence (P31597 1-524 D444C)
Conditions: 10 min.

Another assay concerns the target T7, T448A mutant EAAC1 (Oryctolagus cuniculus, UniProt P31597, T448A).
T7 sequence (P31597 1-524 T448A): T1 sequence (P31597 1-524 D444C) with C444D, T448A
As to the kind of experiment: Uptake of D-[3H]-aspartate in Xenopus laevis oocytes expressing T448A. Conditions: 20 min in ND96.

For `N[C@@H](CCC(=O)O)C(=O)O` [L-Glutamate, L-glutamate], the IC50 at D444C-EAAC1 was 29 ± 3 µM; on D444E-EAAC1 (IC50 for substrates/blockers of charge movements, Xenopus oocytes, mean ± SEM), 24.4 ± 2.2 µM; at D444N mutant EAAC1 it was 718 ± 217 µM; against D444S-EAAC1 it was 1220 ± 160 µM. In addition, the “Decay time of transient currents blocked” value on D444C-EAAC1 (D444C, 10 mM compound) is recorded as 17.7 ± 1 ms; at D444S-EAAC1 (D444S, 10 mM compound), 11.0 ± 1.2 ms.

For the molecule `N[C@H](CC(=O)O)C(=O)O` [D-Aspartate, D-aspartate], the IC50 was 8 ± 1 µM against D444C-EAAC1 and 1370 ± 360 µM against D444S-EAAC1. The “Decay time of transient currents blocked” value at D444C-EAAC1 (D444C, 10 mM compound) was determined as 18.4 ± 1 ms; at D444S-EAAC1 (D444S, 10 mM compound), 12.8 ± 0.6 ms.

Turning to `N[C@H](C(=O)O)[C@H](OCc1ccccc1)C(=O)O` (racemic) [TBOA, DL-threo-β-benzyloxyaspartate], the “Decay time of transient currents blocked” value at D444C-EAAC1 (D444C, 10 μM D,L-TBOA) is recorded as 4.8 ± 0.3 ms; at D444E-EAAC1 (10 μM D,L-TBOA, at +80 mV), 5.6 ± 1.2 ms; on D444S-EAAC1 (D444S, 160 μM D,L-TBOA), 6 ± 0.6 ms. Besides, the IC50 was 1.9 ± 0.2 µM on D444C-EAAC1 (read-out: IC50 for substrates/blockers of charge movements, D444C, Xenopus oocytes, mean ± SEM); 1.8 ± 0.4 µM on D444E-EAAC1 (read-out: IC50 for substrates/blockers of charge movements, Xenopus oocytes, mean ± SEM); 31 ± 8 µM on D444S-EAAC1 (read-out: IC50 for substrates/blockers of charge movements, D444S, Xenopus oocytes, mean ± SEM). Further, the “Effect on the anion conductance” value on WT-EAAC1 (10 μM D,L-TBOA) was “decreased”.

At D444C-EAAC1, `O=C(O)CCCC(=O)O` [Glutarate, glutarate] came in with an IC50 of 260 ± 40 µM. The “Inhibition of transient currents of similar size as succinate” value on D444S-EAAC1 (D444S, 2 mM, unpublished data) is listed as “capable of inhibiting”.

As for `[3H]C(C(=O)O)C([3H])(N)C(=O)O` [D-[^3H]-aspartate, D-[2,3-^3H]-aspartic acid], the “D-[3H]-aspartate uptake relative to WT-EAAC1” value at D444C mutant EAAC1 is about 5%. Moreover, at T448A mutant EAAC1, the “Uptake of D-[3H]-aspartate relative to WT” value is given as about 20%.

`NCCCC(=O)O` [GABA]: at D444S-EAAC1 (D444S, 5 mM, sodium 96 mM), the “Inhibition of the transient currents” value is “unable to inhibit”. Besides, the “Effect on the anion conductance” value on WT-EAAC1 (2 mM) is “not seen”.
